Test results: ChEMBL document CHEMBL3399922, “3-Oxoisoxazole-2(3H)-carboxamides and isoxazol-3-yl carbamates: Resistance-breaking acetylcholinesterase inhibitors targeting the malaria mosquito, Anopheles gambiae” (Bioorg Med Chem, 2015)
≈ marks a conversion by molar mass, not a printed value.

How the values were obtained:
[1] = tested on: Anopheles gambiae; experiment: Tarsal contact toxicity in Anopheles gambiae G3 (MRA-112) assessed as mortality measured at 24 hrs by filter paper assay; assay type: functional
Outline: (§1)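 Non-blood-fed adult females, 3–5 days old, followed a modified 2006 WHO tube assay. Filter papers (15 × 12 cm) were treated with ethanolic carbamate and dried overnight. Mosquitoes were exposed 1 h, then given 10% sugar water, at 24 ± 1 °C and 75% RH; mortality was read at 24 h. G3 used 20-25/batch in triplicate and Akron 10-15 in duplicate. LC50 was from probit analysis of typically 5-8 concentrations.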

[2] = tested on: Anopheles gambiae; experiment: Tarsal contact toxicity in Anopheles gambiae Akron (MRA-913) assessed as mortality measured at 24 hrs by filter paper assay; assay type: functional; outline: as §1
[3] = tested on: Anopheles gambiae; experiment: Tarsal contact toxicity in Anopheles gambiae G3 (MRA-112) assessed as mortality measured at 1000 ug/mL at 24 hrs by filter paper assay; assay type: functional; outline: as §1
[4] = Inhibition of recombinant Anopheles gambiae AChE G119S mutant compound incubated for up to 60 mins at approximately 10 mins interval; design: unit not given here
Outline: (§2)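 Recombinant AgAChE enzymes were incubated with typically five inhibitor concentrations plus an inhibitor-free control. Residual activity v/v0 was read by Ellman assay against a time-matched control, at 23 ± 1°C, pH 7.7, 0.1% (v/v) DMSO. kobs is the slope of ln(v/v0) vs time, from at least two experiments. ki is the slope of kobs vs [I] in the linear, non-saturating range. Duplicate wells.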

[5] = Inhibition of recombinant wild-type Anopheles gambiae AChE compound incubated for up to 6 min at approximately 1 min interval; design: unit not given here; outline: as §2
[6] = target: Acetylcholinesterase (Homo sapiens, UniProt P22303); experiment: Inhibition of recombinant human AChE; design: unit not given here
[7] = tested on: Anopheles gambiae; experiment: Tarsal contact toxicity in Anopheles gambiae Akron (MRA-913) assessed as mortality measured at 200 ug/mL at 24 hrs by filter paper assay; assay type: functional; outline: as §1
[8] = tested on: Anopheles gambiae; experiment: Tarsal contact toxicity in Anopheles gambiae Akron (MRA-913) assessed as mortality measured at 1000 ug/mL at 24 hrs by filter paper assay; assay type: functional; outline: as §1

Chain of Acetylcholinesterase (P22303 whole entry): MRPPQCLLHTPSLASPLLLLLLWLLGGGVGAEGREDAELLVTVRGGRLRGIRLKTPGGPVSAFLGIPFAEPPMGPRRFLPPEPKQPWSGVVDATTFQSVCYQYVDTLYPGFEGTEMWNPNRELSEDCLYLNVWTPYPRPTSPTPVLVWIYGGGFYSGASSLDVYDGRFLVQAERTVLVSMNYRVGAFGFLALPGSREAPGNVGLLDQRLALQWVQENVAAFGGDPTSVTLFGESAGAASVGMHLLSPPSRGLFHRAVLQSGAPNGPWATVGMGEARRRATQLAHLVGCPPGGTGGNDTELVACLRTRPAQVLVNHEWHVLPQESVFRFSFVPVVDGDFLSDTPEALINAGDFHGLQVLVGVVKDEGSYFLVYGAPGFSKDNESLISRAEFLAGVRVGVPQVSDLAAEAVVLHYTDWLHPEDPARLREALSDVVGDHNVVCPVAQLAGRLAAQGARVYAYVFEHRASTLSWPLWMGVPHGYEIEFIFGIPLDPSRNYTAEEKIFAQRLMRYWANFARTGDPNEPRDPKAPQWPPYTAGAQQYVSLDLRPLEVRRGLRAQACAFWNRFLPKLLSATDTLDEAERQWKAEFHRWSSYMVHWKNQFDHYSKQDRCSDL

Row | SMILES | LC50 [1] [µg/mL] | LC50 [2] [µg/mL] | mortality at 1000 µg/mL [3] [%] | further results
1 | CN(C)C(=O)Oc1cc(C2CCC2)on1 | 349 (≈ 1660 µM) | 392 (≈ 1860 µM) | – | –
2 | CN(C)C(=O)n1oc(CCC2CC2)cc1=O | 133 (≈ 593 µM) | 144 (≈ 642 µM) | – | –
3 | CC(C)c1cc(=O)n(C(=O)N(C)C)o1 | 316 (≈ 1590 µM) | 182 (≈ 918 µM) | – | –
4 | CNC(=O)O/N=C/C(C)(C)SC [ALDICARB] | 70 (≈ 368 µM) | 32 (≈ 168 µM) | – | –
5 | CN(C)C(=O)n1oc(CCC2CCC2)cc1=O | – | – | 30 | –
6 | CN(C)C(=O)Oc1cc(C2CCCC2)on1 | – | – | 60 | –
7 | CCC(CC)c1cc(=O)n(C(=O)N(C)C)o1 | 38 (≈ 168 µM) | 40 (≈ 177 µM) | – | –
8 | CC(C)Cc1cc(=O)n(C(=O)N(C)C)o1 | 201 (≈ 947 µM) | – | – | Ki [4]: 0.55; Ki [5]: 252; Ki [6]: 30.9; mortality at 200 µg/mL [7]: 25%
9 | CCC(C)Cc1cc(OC(=O)N(C)C)no1 (stereo not drawn) | – | – | 30 | –
10 | CN(C)C(=O)n1oc(C2CCC2)cc1=O | 79 (≈ 376 µM) | 74 (≈ 352 µM) | – | –
11 | CN(C)C(=O)n1oc(CCC2CCCC2)cc1=O | – | – | 0 | –
12 | CCC(C)c1cc(OC(=O)N(C)C)no1 (stereo not drawn) | 41 (≈ 193 µM) | 58 (≈ 273 µM) | – | –
13 | CCC(CC)c1cc(OC(=O)N(C)C)no1 | – | – | 70 | –
14 | CNC(=O)Oc1cccc2c1OC(C)(C)O2 [BENDIOCARB] | 16 (≈ 71.7 µM) | > 5000 | – | –
15 | Cc1cc(OC(=O)N(C)C)no1 | – | – | 0 | –
16 | CNC(=O)Oc1ccccc1OC(C)C [PROPOXUR] | 39 (≈ 186 µM) | > 5000 | – | –
17 | CC(C)c1cc(OC(=O)N(C)C)no1 | 84 (≈ 424 µM) | 116 (≈ 585 µM) | – | –
18 | CCC(C)Cc1cc(=O)n(C(=O)N(C)C)o1 (stereo not drawn) | – | – | 0 | –
19 | CC(C)Cc1cc(OC(=O)N(C)C)no1 | 253 (≈ 1190 µM) | 151 (≈ 711 µM) | – | –
20 | CCCC(C)c1cc(=O)n(C(=O)N(C)C)o1 (stereo not drawn) | 153 (≈ 676 µM) | 75 (≈ 331 µM) | – | –
21 | CN(C)C(=O)Oc1cc(CCC2CC2)on1 | 191 (≈ 852 µM) | 198 (≈ 883 µM) | – | –
22 | CN(C)C(=O)n1oc(C2CC2)cc1=O | 278 (≈ 1420 µM) | – | – | Ki [4]: 0.2; Ki [5]: 50.5; Ki [6]: 103; mortality at 1000 µg/mL [8]: 10%
23 | Cc1cc(=O)n(C(=O)N(C)C)o1 | – | – | 0 | –

Row | SMILES | LC50 [1] [µg/mL] | LC50 [2] [µg/mL] | mortality at 1000 µg/mL [3] [%] | further results
24 | CN(C)C(=O)Oc1cc(C2CC2)on1 | – | – | 0 | –
25 | CCCC(C)c1cc(OC(=O)N(C)C)no1 (stereo not drawn) | 234 (≈ 1030 µM) | 296 (≈ 1310 µM) | – | Ki [4]: 30.6; Ki [5]: 416; Ki [6]: 50.9
26 | CN(C)C(=O)Oc1cc(CCC2CCCC2)on1 | 674 (≈ 2670 µM) | – | – | Ki [4]: 0.12; Ki [5]: 0.6; Ki [6]: 13.1
27 | CN(C)C(=O)n1oc(CC(C)(C)C)cc1=O | – | – | 80 | –
28 | CCC(C)c1cc(=O)n(C(=O)N(C)C)o1 (stereo not drawn) | 63 (≈ 297 µM) | 129 (≈ 608 µM) | – | –
29 | CCCC(C)c1cc(=O)n(C(=O)N2CCCC2)o1 (stereo not drawn) | – | – | 77 | –
30 | CCCCC(CC)c1cc(OC(=O)N(C)C)no1 (stereo not drawn) | – | – | 0 | –
31 | CCCC(C)c1cc(=O)n(C(=O)N2CCOCC2)o1 (stereo not drawn) | – | – | 45 | –
32 | CNC(=O)Oc1cccc(C(C)(C)C)c1 | 37 (≈ 179 µM) | > 5000 | – | –
33 | CN(C)C(=O)Oc1cc(CCC2CCC2)on1 | – | – | 40 | –
34 | CCCC(C)c1cc(=O)n(C(=O)N2CCC2)o1 (stereo not drawn) | – | – | 78 | –
35 | CCC(C)n1cc(OC(=O)NC)cn1 (stereo not drawn) | 96 (≈ 487 µM) | 81 (≈ 411 µM) | – | –
36 | CN(C)C(=O)Oc1cc(CC(C)(C)C)on1 | – | – | 0 | Ki [4]: 0.05; Ki [5]: 0.12; Ki [6]: 0.44
37 | CCCC(C)c1cc(OC(=O)N(C)CC)no1 (stereo not drawn) | 410 (≈ 1710 µM) | 574 (≈ 2390 µM) | – | –
38 | CCCC(C)c1cc(OC(=O)N2CCCC2)no1 (stereo not drawn) | – | – | 0 | –
39 | CN(C)C(=O)n1oc(C2CCCC2)cc1=O | 105 (≈ 468 µM) | 118 (≈ 526 µM) | – | –
40 | CNC(=O)Oc1cccc2c1OC(C)(C)C2 [CARBOFURAN] | 16 (≈ 72.3 µM) | > 5000 | – | –
41 | CC(C)CCc1cc(OC(=O)N(C)C)no1 | 415 (≈ 1830 µM) | 429 (≈ 1900 µM) | – | –
42 | CCCC(C)c1cc(=O)n(C(=O)N(CC)CC)o1 (stereo not drawn) | – | – | 15 | –
43 | CC(C)CCc1cc(=O)n(C(=O)N(C)C)o1 | 73 (≈ 323 µM) | 68 (≈ 301 µM) | – | Ki [4]: 0.4; Ki [5]: 266; Ki [6]: 80.9
44 | CCCC(C)c1cc(=O)n(C(=O)N(C)CC)o1 (stereo not drawn) | 400 (≈ 1660 µM) | 614 (≈ 2560 µM) | – | –
45 | CCCC(C)c1cc(OC(=O)N2CCOCC2)no1 (stereo not drawn) | – | – | 10 | –
